Columns and labels:
[1] = Resistance factor, ratio of vincristine IC50 to vincristine IC50 in presence of compound for human KB/VCR cells; assay type: functional
Summary of the method: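 Vincristine was serially diluted from 0.125 to 1 µM and tested with or without 25 µM test sample. Resistance factor is the vincristine IC50 alone divided by the vincristine IC50 with sample.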

[2] = Cytotoxicity against human KB/VCR cells at 25 uM after 72 hrs by SRB method; assay type: functional
Summary of the method: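 Test sample was given alone at 25 µM, and cytotoxicity was expressed as percent inhibition ratio.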

[3] = Cytotoxicity against human KB/VCR cells after 72 hrs by SRB method; assay type: functional, cell-based
[4] = Cytotoxicity against human KB/VCR cells at 10 uM after 72 hrs by SRB method; assay type: functional

| Compound | Ratio IC50 [1] | inhibition at 25 µM [2] [%] | IC50 [3] [nM] | inhibition at 10 µM [4] [%] |
| --- | --- | --- | --- | --- |
| CCCCC[C@@H](CCCCCCCCCC(=O)O)O[C@@H]1O[C@H](CO[C@@H]2O[C@@H](C)[C@H](O)[C@@H](O)[C@H]2OC(=O)[C@H](C)[C@@H](C)O)[C@@H](O)[C@H](O)[C@H]1O[C@@H]1O[C@H](CO)[C@@H](O[C@@H]2O[C@@H](C)[C@H](O)[C@@H](OC(=O)[C@H](C)[C@@H](C)O)[C@H]2O)[C@H](O)[C@H]1O | 1.19 | 2.52 | – | – |
| CC[C@]1(O)C[C@H]2CN(CCc3c([nH]c4ccccc34)[C@@](C(=O)OC)(c3cc4c(cc3OC)N(C=O)[C@H]3[C@@](O)(C(=O)OC)[C@H](OC(C)=O)[C@]5(CC)C=CCN6CC[C@]43[C@@H]65)C2)C1 [VINCRISTINE] | – | – | 570 | – |
| CCC[C@H](O)CCCCCCCCCC(=O)O[C@H]1[C@H](O[C@H]2C(O)O[C@H](CO)[C@@H](O)[C@@H]2O)O[C@@H](C)[C@@H](OC(=O)[C@H](C)[C@@H](C)O)[C@H]1O[C@@H]1O[C@@H](C)[C@H](O)[C@@H](O)[C@H]1O (some centres not stated) | 1.03 | 1.64 | – | – |
| COc1ccc(CCN(C)CCCC(C#N)(c2ccc(OC)c(OC)c2)C(C)C)cc1OC (configuration not stated) | – | – | – | 0.45 |
| CCCCC[C@H](O)CCCCCCCC(=O)O[C@H]1[C@H](O[C@H]2C(O)O[C@H](COC(C)=O)[C@@H](O)[C@@H]2O)O[C@@H](C)[C@@H](OC(=O)[C@H](C)[C@@H](C)O)[C@H]1O[C@@H]1O[C@@H](C)[C@H](O)[C@@H](O)[C@H]1O (some centres not stated) | 1.36 | 0.85 | – | – |
| CCCCC[C@@H](CCCCCCC[C@H](O)CC(=O)O)O[C@@H]1O[C@H](CO[C@@H]2O[C@@H](C)[C@H](O)[C@@H](O)[C@H]2OC(=O)[C@H](C)[C@@H](C)O)[C@@H](O)[C@H](O)[C@H]1O[C@@H]1O[C@H](CO)[C@@H](O[C@@H]2O[C@@H](C)[C@H](O)[C@@H](OC(=O)[C@H](C)[C@@H](C)O)[C@H]2O)[C@H](O)[C@H]1O | 1.32 | 0.83 | – | – |
| CCCCC[C@H](O)CCCCCCCCCC(=O)O[C@H]1[C@H](O[C@H]2C(O)O[C@H](CO)[C@@H](O)[C@@H]2O)O[C@@H](C)[C@H](OC(=O)[C@H](C)[C@@H](C)O)[C@H]1O[C@@H]1O[C@@H](C)[C@H](O)[C@@H](O)[C@H]1O (some centres not stated) | 1.78 | 1.35 | – | – |

— ChEMBL document CHEMBL3393024, “Multidrug resistance-reversal effects of resin glycosides from Dichondra repens” (Bioorg Med Chem Lett, 2015)
